Experiments:
Set-up in all cases: dose 2.5 mg/kg, route intraperitoneal
Conditions in all cases: in vivo, 168 h
[1] = test system: Mus musculus; assay: Toxicity in Swiss mouse assessed as increase in myeloperoxidase activity in stomach at 2.5 mg/kg, ip for 7 days by spectrophotometric analysis; format: organism-based
In short: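 Same daily ip dosing for 7 days. Stomach was homogenized in 50 mM K2PO4 pH 6.0 with 0.5% HTAB and spun at 16100g for 2 min. Supernatant was mixed with 50 mM phosphate pH 6.0 containing 0.167 mg/mL o-dianisidine and 0.015% H2O2, then read at 450 nm three times within 1 min. Values came from a neutrophil standard curve, as neutrophils ×10^4/mg tissue.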

[2] = test system: Mus musculus; assay: Hepatotoxicity in Swiss mouse assessed as increase in plasma ALT level at 2.5 mg/kg, ip for 7 days; format: toxicity, organism-based
In short: (§1)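 Mice dosed ip once daily for 7 days; the vehicle was saline or Tris/HCl buffer pH 8.0, with the vehicle data pooled. Plasma AST and ALT were measured with a diagnostic kit as markers of hepatotoxicity.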

[3] = test system: Mus musculus; assay: Hepatotoxicity in Swiss mouse assessed as increase in plasma AST level at 2.5 mg/kg, ip for 7 days; format: toxicity, organism-based; in short: as §1

Measured: Activity

COc1ccc2c(c1)c(CC(=O)O)c(C)n2C(=O)c1ccc(Cl)cc1 [INDOMETHACIN]
Toxic: all assays above
